Measurements taken from ChEMBL document CHEMBL1150594, “Suberosols A-D, four new sesquiterpenes with beta-caryophyllene skeletons from a Taiwanese gorgonian coral Subergorgia suberosa” (2002).
Values after ≈ are worked out from the molar mass of the structure shown.

Columns and labels:
Format in all cases: functional
Conditions in all cases: read-out: ED50 (the source's name)
P388 = test: Cytotoxicity against mouse P388 cells by MTT assay
Summary of the method: (§1)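 Growth inhibition of cancer cells read by a modified MTT colorimetric method, following a previously described procedure. P-388 cells were obtained from an academic laboratory; A549 and HT-29 cells came from the American Type Culture Collection.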

A549 = test: Cytotoxicity against human A549 cells by MTT assay; summary of the method: as §1
HT-29 = test: Cytotoxicity against human HT-29 cells by MTT assay; summary of the method: as §1

Compound	EC50 (P388) [µg/mL]	EC50 (A549) [µg/mL]	EC50 (HT-29) [µg/mL]
C=C1CC/C=C(\C)C(=O)C[C@@H]2[C@@H]1CC2(C)C [BUDDLEDIN C]	4.6 (≈ 21.1 µM)	3.8 (≈ 17.4 µM)	3.6 (≈ 16.5 µM)
C=C1CC[C@H]2O[C@]2(C)[C@H](O)C[C@@H]2[C@@H]1CC2(C)C [SUBEROSOL B]	7.4 (≈ 31.3 µM)	> 50	> 50
C=C1CC[C@H]2O[C@]2(C)[C@@H](O)C[C@@H]2[C@@H]1CC2(C)C [SUBEROSOL A]	3.8 (≈ 16.1 µM)	> 50	> 50
C=C1CC/C=C(\C)[C@H](O)C[C@@H]2[C@@H]1CC2(C)C [SUBEROSOL C]	2.1 (≈ 9.53 µM)	5.6 (≈ 25.4 µM)	2.3 (≈ 10.4 µM)
C=C1CC/C=C(/C)C(=O)C[C@@H]2[C@@H]1CC2(C)C [BUDDLEDIN D]	6.3 (≈ 28.9 µM)	8.9 (≈ 40.8 µM)	6.6 (≈ 30.2 µM)
C=C1CC/C=C(/C)[C@@H](O)C[C@@H]2[C@@H]1CC2(C)C [SUBEROSOL D]	3.3 (≈ 15 µM)	4.2 (≈ 19.1 µM)	3.8 (≈ 17.2 µM)
